# Laboratory results from ChEMBL document CHEMBL5042515, “Design and Evaluation of a Novel Peptide-Drug Conjugate Covalently Targeting SARS-CoV-2 Papain-like Protease” (J Med Chem, 2022).
# pIC50: −log10 of the molar value. Active and inactive are the calls of the source. The calls are words filed in the database; no cut-off is given here. *1 amine or outer side, *2 acyl side, *3 side chain or, on linkers, in order; H or OH if unused. Where a SMILES comes first, the peptide text is derived from it. Bridges are numbered along the chain shown (N, C = ends). [ ]: non-standard residue; d: D form. The star is where a group is joined. Met(S-mXyl) = C[S+](CC[C@H](N[*:1])C(=O)[*:2])Cc1cccc(C[*:3])c1; 5FAM = O=C1OC2(c3ccc(O)cc3Oc3cc(O)ccc32)c2ccc(C(=O)*)cc21; X2 = C[S+](CC[C@@H](N[*:1])C(=O)[*:2])Cc1cccc(C[*:3])c1; X1 = Cc1ccc(N*)cc1C(=O)NC(C)c1cccc2ccccc12
# Columns and labels:
# [1] = Inhibition of SARS-CoV PLpro using LRGG-ACC as substrate preincubated for 60 mins followed by substrate addition and measured for 30 mins by enzymatic assay; set-up: species or system Severe acute respiratory syndrome-related coronavirus
# A549 = experiment: Cytotoxicity against human A549 cells assessed as inhibition of cell growth at 1.56 to 100 uM incubated for 24 hrs by MTT assay; format: toxicity, cell-based; conditions: a549, 24 h, dose 1.56-100 µM
# Summary of the method: (§1)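 A549 (RPMI-1640) or 293T (DMEM) cells with 10% FBS, plated overnight, then treated 24 h at 1.56–100 μM in medium with 5% FBS. MTT (5 mg/mL reagent) added for 4 h at 37 °C, dissolved in DMSO, absorbance read at 490 nm. DMSO-only control; at least three independent measurements.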
# HEK-293T [2] = experiment: Cytotoxicity against HEK293T cells assessed as inhibition of cell growth at 1.56 to 100 uM incubated for 24 hrs by MTT assay; format: toxicity, cell-based; conditions: human, dose 1.56-100 µM; summary of the method: as §1
# [3] = molecular target: Replicase polyprotein 1ab (Middle East respiratory syndrome-related coronavirus (isolate UnitedKingdom/H123990006/2012) (Betacoronavirus England 1) (Humancoronavirus EMC)) (UniProt K9N7C7); experiment: Inhibition of MERS PLpro using LRGG-ACC as substrate upto 1000 uM preincubated for 60 mins followed by substrate addition and measured for 30 mins by enzymatic assay; conditions: dose microM <=1000, time 90.0 min
# [4] = Hemolytic activity against mouse erythrocyte at 0 to 60 uM for 1.5 hrs by microplate reader analysis; format: toxicity, cell-based; conditions: dose 0-60 µM
# Summary of the method: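 Fresh mouse erythrocytes washed and resuspended in PBS at 10^8/mL, then exposed to serial dilutions starting at 60 μM for 1.5 h at 37 °C. Supernatant hemoglobin read by absorbance. 0.1% Triton X-100 used as 100% control and PBS as blank; % hemolysis calculated relative to both.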
# HEK293T = experiment: Covalent binding affinity to SARS-CoV-2 PLpro spiked in HEK293T cells lysate at 10 uM incubated for 1 hr by SDS gel analysis; format: subcellular; conditions: Severe acute respiratory syndrome coronavirus 2
# Summary of the method: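 293T cell lysate (300 μg protein) spiked with PLpro (5 μM), then treated with 10 μM FAM-labeled peptide. Labeling read as fluorescent bands on gel.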
# [5] = system: Severe acute respiratory syndrome coronavirus 2; experiment: Binding affinity to SARS-CoV-2 PLpro assessed as covalent bond formation at Cys111 at 10 uM incubated for 1 hr by SDS-PAGE analysis
# [6] = system: Severe acute respiratory syndrome coronavirus 2; experiment: Binding affinity to SARS-CoV-2 PLpro assessed as covalent bond formation at 10 uM incubated for 1 hr by SDS-PAGE analysis
# Summary of the method: (§2)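 FAM-labeled peptides (10 μM) incubated with purified SARS-CoV-2 PLpro (5 μM) in PBS for 1 h. Covalent adduct detected by SDS gel analysis.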
# [7] = system: Severe acute respiratory syndrome coronavirus 2; experiment: Inhibition of SARS-CoV-2 PLpro using LRGG-ACC as substrate at <=1000 uM preincubated for 60 mins followed by substrate addition and measured for 30 mins by enzymatic assay; conditions: dose microM <=1000, time 90.0 min
# Summary of the method: (§3)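 Recombinant His-tagged SARS-CoV-2 PLpro (E. coli BL21(DE3), Ni-NTA then gel filtration) at 0.1 μM, preincubated 1 h at 37 °C with inhibitor diluted from 800 μM. Buffer: 50 mM HEPES pH 7.4, 0.1 mg/mL BSA, 5 mM DTT. Ac-LRGG-ACC substrate at 1 μM final. Fluorescence read at ex 355/em 460 nm for 30 min, at least three times; IC50 from curve fitting.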
# [8] = Inhibition of SARS-CoV-2 PLpro using LRGG-ACC as substrate preincubated for 60 mins followed by substrate addition and measured for 30 mins by enzymatic assay; set-up: species or system Severe acute respiratory syndrome coronavirus 2; summary of the method: as §3
# HEK-293T [9] = experiment: Antiviral activity against HEK293T cells co-transfected with plasmids encoding Myc-tagged ISG15, E1/E2/E3 ubiquitin ligases, SARS-CoV-2 PLpro fused with EGFP assessed as recovery of intracellular ISGylation level incubated for 24 hrs by immunoblot analysis; format: functional, cell-based; conditions: Homo sapiens
# Summary of the method: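 HEK293T cells co-transfected with Myc-ISG15, E1/E2/E3 ligases and EGFP-fused SARS-CoV-2 PLpro, then kept 24 h at 37 °C in DMEM with 5% FBS plus conjugate. Lysates BCA-normalised, 30 μg per lane. Western blot probed with anti-ISG15, anti-GFP and anti-GAPDH (1:1000), ECL detection.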
# HEK-293T [10] = experiment: Antiviral activity in HEK293T cells co-transfected with plasmids encoding Renilla luciferase, Firefly luciferase is driven by IFN-beta promoter, MAVS assessed as recovery of suppressed IFN-beta promoter activity at 10 to 100 uM by Dual-Luciferase reporter assay relative to control; format: functional, cell-based; conditions: Homo sapiens, dose 10-100 µM
# Summary of the method: (§4)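 HEK293T cells co-transfected with Renilla luciferase reference, IFN-β promoter-driven firefly luciferase, MAVS and SARS-CoV-2 PLpro, then treated with conjugate. Activity scaled to the ISG15-plasmid positive control set as 100%; blank plasmid as negative control; unpaired two-tailed t-test.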
# [11] = system: Severe acute respiratory syndrome coronavirus 2; experiment: Covalent binding affinity to SARS-CoV-2 PLpro Cys111 at 30 uM for 4 hrs by In-gel trypsin digestion based MS-MS analysis
# Summary of the method: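 Peptide (30 μM) with PLpro (5 μM) in Tris buffer, 37 °C, 4 h. Conjugate band excised from 15% SDS-PAGE, destained with ammonium bicarbonate/acetonitrile and trypsin-digested overnight at 16 °C. Peptides extracted in 50% acetonitrile/0.5% formic acid for MS/MS mapping of the modified residue.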
# [12] = Drug uptake in human HeLa cells at 10 uM for 4 hrs by tryphan blue staining based flow cytometry relative to control; format: ADME, cell-based
# [13] = system: Severe acute respiratory syndrome coronavirus 2; experiment: Covalent binding affinity to SARS-CoV-2 PLpro by SDS-PAGE analysis
# [14] = system: Severe acute respiratory syndrome coronavirus 2; experiment: Covalent binding affinity to SARS-CoV-2 PLpro assessed as reaction efficiency at 0 to 25 uM for 2 hrs by SDS-PAGE analysis; conditions: dose 0-25 µM
# Summary of the method: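 Purified SARS-CoV-2 PLpro (5 μM) incubated with peptide at 0, 2.5, 5, 10, 15, 20 and 25 μM in PBS (pH 7.4, 37 °C). Conjugation resolved on 15% SDS-PAGE.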
# [15] = system: Severe acute respiratory syndrome-related coronavirus; experiment: Inhibition of SARS-CoV PLpro using LRGG-ACC as substrate at <=1000 uM preincubated for 60 mins followed by substrate addition and measured for 30 mins by enzymatic assay; conditions: dose microM <=1000, time 90.0 min
# [16] = system: Severe acute respiratory syndrome coronavirus 2; experiment: Covalent binding affinity to SARS-CoV-2 PLpro assessed as reaction efficiency at 10 uM for 1 hr by SDS-PAGE analysis; summary of the method: as §2
# [17] = system: Severe acute respiratory syndrome coronavirus 2; experiment: Covalent binding affinity to SARS-CoV-2 PLpro assessed as reaction efficiency at 10 uM and incubated for 0.5 to 4 hrs by SDS-PAGE analysis; conditions: time 0.5-4 hrs, TDE = time-dependent effect
# Summary of the method: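 Peptide (10 μM) with purified SARS-CoV-2 PLpro (5 μM) in PBS, pH 7.4, 37 °C, sampled at 0.5, 1, 2, 3 and 4 h. Conjugate band resolved on 15% SDS-PAGE.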
# HEK-293T [18] = experiment: Antiviral activity in HEK293T cells co-transfected with plasmids encoding Renilla luciferase, Firefly luciferase is driven by IFN-beta promoter, MAVS assessed as recovery of suppressed IFN-beta promoter activity at 100 uM by Dual-Luciferase reporter assay; format: functional, cell-based; conditions: Homo sapiens; summary of the method: as §4
structure (smiles),measurement,setting,value
Cc1ccc(N)cc1C(=O)NC(C)c1cccc2ccccc12 (stereo not drawn),pIC50,[1],5.59
same,Activity,A549,Non-Toxic
same,Activity,HEK-293T [2],Non-Toxic
same,inhibition,[3],inactive
same,Activity,[4],Non-Toxic
Cc1ccc(NC(=O)CC[C@H](NC(=O)c2ccc3c(c2)C(=O)OC32c3ccc(O)cc3Oc3cc(O)ccc32)C(=O)N[C@H]2CSCc3cccc(c3)C[S+](C)CC[C@@H](C(=O)O)NC(=O)CNC(=O)[C@H](CCCNC(=N)N)NC(=O)[C@H](CC(C)C)NC2=O)cc1C(=O)NC(C)c1cccc2ccccc12 (stereo partly drawn) (5FAM-E(X1)CLRG[Met(S-mXyl)]-OH; thioether 2-6),Activity,HEK293T,Active
Cc1ccc(NC(=O)CC[C@H](NC(=O)c2ccc3c(c2)C(=O)OC32c3ccc(O)cc3Oc3cc(O)ccc32)C(=O)N[C@H]2CC[S+](C)Cc3cccc(c3)CSC[C@@H](C(=O)O)NC(=O)CNC(=O)[C@H](CCCNC(=N)N)NC(=O)[C@H](CC(C)C)NC2=O)cc1C(=O)NC(C)c1cccc2ccccc12 (stereo partly drawn) (5FAM-E(X1)[Met(S-mXyl)]LRGC-OH; thioether 2-6),Activity,HEK293T,Active
CC(C)C[C@@H]1NC(=O)[C@@H](N)CSCc2cccc(c2)C[S+](C)CC[C@@H](C(=O)O)NC(=O)CNC(=O)[C@H](CCCNC(=N)N)NC1=O (stereo partly drawn) (H-CLRG[Met(S-mXyl)]-OH; thioether 1-5),Activity,[5],Active
same,Activity,[6],Active
same,inhibition,[7],inactive
C[S+]1CC[C@@H](C(=O)O)NC(=O)CNC(=O)CNC(=O)[C@H](CCCNC(=N)N)NC(=O)[C@@H](N)CSCc2cccc(c2)C1 (stereo partly drawn) (H-CRGG[Met(S-mXyl)]-OH; thioether 1-5),Activity,[5],Active
same,Activity,[6],Active
same,inhibition,[7],inactive
Cc1ccc(NC(=O)CC[C@H](N)C(=O)N[C@H]2CSCc3cccc(c3)C[S+](C)CC[C@@H](C(=O)O)NC(=O)CNC(=O)[C@H](CCCNC(=N)N)NC(=O)[C@H](CC(C)C)NC2=O)cc1C(=O)NC(C)c1cccc2ccccc12 (stereo partly drawn) (H-E(X1)CLRG[Met(S-mXyl)]-OH; thioether 2-6),Activity,A549,Non-Toxic
same,pIC50,[8],5.06
same,Activity,HEK-293T [9],Dose-Dependent Effect
same,Activity,HEK-293T [10],Dose-Dependent Effect
same,Activity,[11],Active
same,Activity,HEK-293T [2],Non-Toxic
same,inhibition,[3],inactive
same,Drug uptake,[12],Active
same,Activity,[4],Non-Toxic
same,Activity,[13],Active
same,Activity,[14],Dose-Dependent Effect
same,inhibition,[15],Active
Cc1ccc(NC(=O)CC[C@H](N)C(=O)N[C@@H](CC(C)C)C(=O)N[C@@H](CCCNC(=N)N)C(=O)NCC(=O)NCC(=O)O)cc1C(=O)NC(C)c1cccc2ccccc12 (stereo partly drawn) (H-E(X1)LRGG-OH),pIC50,[8],4.81
same,inhibition,[3],inactive
same,Drug uptake,[12],Active
same,Activity,[13],inactive
same,inhibition,[15],inactive
Cc1ccc(NC(=O)CC[C@H](N)C(=O)N[C@H]2CC[S+](C)Cc3cccc(c3)CSC[C@@H](C(=O)O)NC(=O)CNC(=O)[C@H](CCCNC(=N)N)NC(=O)[C@H](CC(C)C)NC2=O)cc1C(=O)NC(C)c1cccc2ccccc12 (stereo partly drawn) (H-E(X1)[Met(S-mXyl)]LRGC-OH; thioether 2-6),Activity,[16],Active
same,Activity,[17],Tde
same,pIC50,[1],5.46
same,Activity,A549,Non-Toxic
same,pIC50,[8],5.13
same,Activity,HEK-293T [9],Dose-Dependent Effect
same,Activity,HEK-293T [2],Non-Toxic
same,Activity,HEK-293T [18],inactive
same,inhibition,[3],inactive
same,Drug uptake,[12],Active
same,Activity,[4],Non-Toxic
same,Activity,[13],Active
same,Activity,[14],Dose-Dependent Effect
CC(C)C[C@H](N)C(=O)N[C@H]1CSCc2cccc(c2)C[S+](C)CC[C@H](C(=O)O)NC(=O)CNC(=O)CNC1=O (stereo partly drawn) (H-LCGG[X2]-OH; thioether 2-5),inhibition,[7],inactive
CC(C)C[C@H](N)C(=O)N[C@@H](CCCNC(=N)N)C(=O)NCC(=O)NCC(=O)N[C@H]1CSCc2cccc(c2)C[S+](C)CC[C@@H](C(=O)O)NC(=O)[C@H](C)NC(=O)[C@H](C)NC(=O)[C@H](C)NC1=O (stereo partly drawn) (H-LRGGCAAA[Met(S-mXyl)]-OH; thioether 5-9),Activity,[5],Active
same,Activity,[6],Active
same,inhibition,[7],inactive
CC(C)C[C@H](N)C(=O)N[C@@H](CCCNC(=N)N)C(=O)NCC(=O)NCC(=O)N[C@H]1CC[S+](C)Cc2cccc(c2)CSC[C@@H](C(=O)O)NC(=O)[C@H](C)NC(=O)[C@H](C)NC(=O)[C@H](C)NC1=O (stereo partly drawn) (H-LRGG[Met(S-mXyl)]AAAC-OH; thioether 5-9),Activity,[6],Active
same,inhibition,[7],inactive
CC(C)C[C@H](N)C(=O)N[C@H]1CC[S+](C)Cc2cccc(c2)CSC[C@@H](C(=O)O)NC(=O)CNC(=O)CNC1=O (stereo partly drawn) (H-L[Met(S-mXyl)]GGC-OH; thioether 2-5),inhibition,[7],inactive
CC(C)C[C@@H]1NC(=O)[C@@H](N)CC[S+](C)Cc2cccc(c2)CSC[C@@H](C(=O)O)NC(=O)CNC(=O)[C@H](CCCNC(=N)N)NC1=O (stereo partly drawn) (H-[Met(S-mXyl)]LRGC-OH; thioether 1-5),inhibition,[7],inactive
C[S+]1CC[C@H](N)C(=O)N[C@@H](CCCNC(=N)N)C(=O)NCC(=O)NCC(=O)N[C@H](C(=O)O)CSCc2cccc(c2)C1 (stereo partly drawn) (H-[Met(S-mXyl)]RGGC-OH; thioether 1-5),Activity,[6],Active
same,inhibition,[7],inactive
